Measurements from ChEMBL document CHEMBL1148855, “Synthesis and antibacterial activity of 4,5,6,7-tetrahydro-thieno[3,2-c]pyridine quinolones” (2007).
≈ marks a conversion by molar mass, not a printed value.

Experiments:
Type in all cases: functional
[1] = tested on: Staphylococcus aureus; experiment: Antibacterial activity against linezolid-resistant Staphylococcus aureus NRS 119 by microbroth dilution method
Method in brief: (§1)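 Microbroth dilution run per National Committee guidelines; MIC taken as the concentration giving 90% inhibition of bacterial growth. Tested within a broader panel of susceptible and resistant Gram-positive strains. Reported values come from triplicate determinations.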

[2] = tested on: Staphylococcus epidermidis; experiment: Antibacterial activity against Staphylococcus epidermidis ATCC 12228 by micro-broth dilution method
Method in brief: (§2)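 MIC taken as the lowest concentration giving 90% inhibition of bacterial growth. Determined by microbroth dilution following National Committee (NCCLS) guidance, with each value determined in triplicate.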

[3] = tested on: Bacillus subtilis; experiment: Antibacterial activity against Bacillus subtilis ATCC 6633 by micro-broth dilution method; method in brief: as §2
[4] = tested on: Staphylococcus aureus; experiment: Antibacterial activity against Staphylococcus aureus ATCC 25923 by micro-broth dilution method; method in brief: as §2
[5] = tested on: Staphylococcus aureus; experiment: Antibacterial activity against Staphylococcus aureus ATCC 33592 by micro-broth dilution method; method in brief: as §2
[6] = tested on: Enterococcus faecalis; experiment: Antibacterial activity against Enterococcus faecalis ATCC 14506 by microbroth dilution method; method in brief: as §2
[7] = tested on: Enterococcus faecalis; experiment: Antibacterial activity against Enterococcus faecalis ATCC 29212 by micro-broth dilution method; method in brief: as §2
[8] = tested on: Escherichia coli; experiment: Antibacterial activity against Escherichia coli ATCC 25922 by micro-broth dilution method; method in brief: as §2
[9] = tested on: Streptococcus pneumoniae; experiment: Antibacterial activity against penicillin-resistant Streptococcus pneumoniae ATCC 700904 by micro-broth dilution method; method in brief: as §1
[10] = tested on: Klebsiella pneumoniae; experiment: Antibacterial activity against Klebsiella pneumoniae ATCC 10031 by micro-broth dilution method; method in brief: as §2
[11] = tested on: Staphylococcus aureus; experiment: Antibacterial activity against methicillin-resistant Staphylococcus aureus ATCC 700699 by micro-broth dilution method; method in brief: as §1
[12] = tested on: Enterococcus faecium; experiment: Antibacterial activity against vancomycin-resistant Enterococcus faecium ATCC 700221 by microbroth dilution method; method in brief: as §1
[13] = tested on: Staphylococcus aureus; experiment: Antibacterial activity against Staphylococcus aureus ATCC 33591 by micro-broth dilution method; method in brief: as §2
[14] = tested on: Pseudomonas aeruginosa; experiment: Antibacterial activity against Pseudomonas aeruginosa ATCC 27853 by micro-broth dilution method; method in brief: as §2
[15] = tested on: Staphylococcus aureus; experiment: Antibacterial activity against Staphylococcus aureus ATCC 29213 by micro-broth dilution method; method in brief: as §2
[16] = tested on: Enterococcus faecalis; experiment: Antibacterial activity against vancomycin-resistant Enterococcus faecalis ATCC 700802 by micro-broth dilution method; method in brief: as §1

SMILES	MIC [1] [µg/mL]	MIC [2] [µg/mL]	MIC [3] [µg/mL]	MIC [4] [µg/mL]	MIC [5] [µg/mL]	MIC [6] [µg/mL]	MIC [7] [µg/mL]	MIC [8] [µg/mL]	MIC [9] [µg/mL]	MIC [10] [µg/mL]	MIC [11] [µg/mL]	MIC [12] [µg/mL]	MIC [13] [µg/mL]	MIC [14] [µg/mL]	MIC [15] [µg/mL]	MIC [16] [µg/mL]
COc1c(N2CCc3sc(C=O)cc3C2)c(F)cc2c(=O)c(C(=O)O)cn(C3CC3)c12	≤ 0.12	≤ 0.12	≤ 0.12	≤ 0.125	≤ 0.25	2 (≈ 4.52 µM)	≤ 0.12	0.25 (≈ 0.565 µM)	≤ 0.12	≤ 0.12	0.5 (≈ 1.13 µM)	> 16	≤ 0.12	8 (≈ 18.1 µM)	≤ 0.125	0.25 (≈ 0.565 µM)
COc1c(N2CCc3sc(CO)cc3C2)c(F)cc2c(=O)c(C(=O)O)cn(C3CC3)c12	0.5 (≈ 1.12 µM)	> 16	≤ 0.12	2 (≈ 4.5 µM)	–	–	0.5 (≈ 1.12 µM)	0.25 (≈ 0.562 µM)	≤ 0.12	≤ 0.12	2 (≈ 4.5 µM)	–	2 (≈ 4.5 µM)	16 (≈ 36 µM)	2 (≈ 4.5 µM)	0.25 (≈ 0.562 µM)
COc1c(N2CCc3sccc3C2)c(F)cc2c(=O)c(C(=O)O)cn(C3CC3)c12	> 16	> 16	≤ 0.12	≤ 0.125	0.25 (≈ 0.603 µM)	0.25 (≈ 0.603 µM)	2 (≈ 4.83 µM)	≤ 0.12	≤ 0.125	0.25 (≈ 0.603 µM)	2 (≈ 4.83 µM)	16 (≈ 38.6 µM)	≤ 0.12	> 16	≤ 0.125	≤ 0.125
COc1c(N2CCc3sc(C(=O)O)cc3C2)c(F)cc2c(=O)c(C(=O)O)cn(C3CC3)c12	> 16	1 (≈ 2.18 µM)	0.5 (≈ 1.09 µM)	2 (≈ 4.36 µM)	0.5 (≈ 1.09 µM)	> 16	8 (≈ 17.4 µM)	8 (≈ 17.4 µM)	1 (≈ 2.18 µM)	2 (≈ 4.36 µM)	> 16	> 16	2 (≈ 4.36 µM)	> 16	2 (≈ 4.36 µM)	16 (≈ 34.9 µM)
COc1c(N2CCc3sccc3C2)c(F)c([N+](=O)[O-])c2c(=O)c(C(=O)O)cn(C3CC3)c12	–	2 (≈ 4.35 µM)	0.25 (≈ 0.544 µM)	–	–	–	–	16 (≈ 34.8 µM)	–	–	–	–	8 (≈ 17.4 µM)	> 16	–	–
O=C(O)c1cn(C2CC2)c2cc(N3CCc4sccc4C3)c(F)cc2c1=O	> 16	8 (≈ 20.8 µM)	≤ 0.12	1 (≈ 2.6 µM)	1 (≈ 2.6 µM)	16 (≈ 41.6 µM)	–	0.25 (≈ 0.65 µM)	0.25 (≈ 0.65 µM)	≤ 0.12	> 16	> 16	4 (≈ 10.4 µM)	> 16	4 (≈ 10.4 µM)	4 (≈ 10.4 µM)
Nc1c(F)c(N2CCc3sccc3C2)c(F)c2c1c(=O)c(C(=O)O)cn2C1CC1	> 16	16 (≈ 38.3 µM)	≤ 0.12	4 (≈ 9.58 µM)	4 (≈ 9.58 µM)	> 16	> 16	0.25 (≈ 0.599 µM)	2 (≈ 4.79 µM)	4 (≈ 9.58 µM)	> 16	> 16	4 (≈ 9.58 µM)	> 16	8 (≈ 19.2 µM)	16 (≈ 38.3 µM)
CC(=O)Nc1c(F)c(N2CCc3sccc3C2)c(F)c2c1c(=O)c(C(=O)O)cn2C1CC1	–	> 16	1 (≈ 2.18 µM)	–	–	–	> 16	> 16	–	> 16	–	–	> 16	> 16	–	–
Nc1c(F)c(N2CCc3sc(Br)cc3C2)c(F)c2c1c(=O)c(C(=O)O)cn2C1CC1	–	> 16	> 16	–	–	–	> 16	> 16	–	> 16	–	–	–	> 16	–	–
COc1c(N2CCc3sc([N+](=O)[O-])cc3C2)c(F)cc2c(=O)c(C(=O)O)cn(C3CC3)c12	> 16	4 (≈ 8.71 µM)	≤ 0.12	4 (≈ 8.71 µM)	8 (≈ 17.4 µM)	> 16	≤ 0.12	0.5 (≈ 1.09 µM)	0.5 (≈ 1.09 µM)	0.25 (≈ 0.544 µM)	16 (≈ 34.8 µM)	> 16	≤ 0.12	1 (≈ 2.18 µM)	4 (≈ 8.71 µM)	16 (≈ 34.8 µM)
O=C(O)c1cn(C2CC2)c2c(F)c(N3CCc4sccc4C3)c(F)c(F)c2c1=O	> 16	2 (≈ 4.76 µM)	0.25 (≈ 0.595 µM)	2 (≈ 4.76 µM)	2 (≈ 4.76 µM)	> 16	> 16	0.5 (≈ 1.19 µM)	2 (≈ 4.76 µM)	8 (≈ 19 µM)	> 16	> 16	4 (≈ 9.51 µM)	> 16	4 (≈ 9.51 µM)	16 (≈ 38.1 µM)
COc1c(N2CCc3sc(COC(C)=O)cc3C2)c(F)cc2c(=O)c(C(=O)O)cn(C3CC3)c12	2 (≈ 4.11 µM)	≤ 0.12	≤ 0.12	1 (≈ 2.06 µM)	2 (≈ 4.11 µM)	–	0.5 (≈ 1.03 µM)	0.5 (≈ 1.03 µM)	≤ 0.12	2 (≈ 4.11 µM)	4 (≈ 8.22 µM)	–	0.25 (≈ 0.514 µM)	> 16	4 (≈ 8.22 µM)	1 (≈ 2.06 µM)
O=C(O)c1cn(C2CC2)c2cc(N3CCc4sc(Br)cc4C3)c(F)cc2c1=O	> 16	0.5 (≈ 1.08 µM)	≤ 0.12	0.5 (≈ 1.08 µM)	4 (≈ 8.63 µM)	> 16	–	1 (≈ 2.16 µM)	2 (≈ 4.32 µM)	2 (≈ 4.32 µM)	> 16	–	4 (≈ 8.63 µM)	> 16	4 (≈ 8.63 µM)	> 16
O=C(O)c1cn(C2CC2)c2cc(N3CCNCC3)c(F)cc2c1=O [CIPROFLOXACIN]	> 16	≤ 0.12	≤ 0.12	0.25 (≈ 0.754 µM)	0.5 (≈ 1.51 µM)	1 (≈ 3.02 µM)	2 (≈ 6.04 µM)	≤ 0.12	0.25 (≈ 0.754 µM)	≤ 0.12	> 16	> 16	1 (≈ 3.02 µM)	–	1 (≈ 3.02 µM)	1 (≈ 3.02 µM)
C[C@@H]1CN(c2c(F)c(N)c3c(=O)c(C(=O)O)cn(C4CC4)c3c2F)C[C@H](C)N1 [SPARFLOXACIN]	16 (≈ 40.8 µM)	0.25 (≈ 0.637 µM)	≤ 0.12	≤ 0.125	≤ 0.25	> 16	–	–	≤ 0.125	≤ 0.12	8 (≈ 20.4 µM)	16 (≈ 40.8 µM)	16 (≈ 40.8 µM)	0.25 (≈ 0.637 µM)	≤ 0.125	1 (≈ 2.55 µM)
